In ChEMBL document CHEMBL1137082, “Potent and selective conformationally restricted neuronal nitric oxide synthase inhibitors” (J Med Chem, 2004):
pIC50, pKi: −log10 of the molar value.

Experiments:
[1] = molecular target: T1, Nitric oxide synthase, inducible (Mus musculus) (UniProt P29477); test: Inhibitory activity against inducible nitric oxide synthase (iNOS) at 100 uM; parameters: scale not given: the % may be the effect or the level left
T1 sequence (whole entry): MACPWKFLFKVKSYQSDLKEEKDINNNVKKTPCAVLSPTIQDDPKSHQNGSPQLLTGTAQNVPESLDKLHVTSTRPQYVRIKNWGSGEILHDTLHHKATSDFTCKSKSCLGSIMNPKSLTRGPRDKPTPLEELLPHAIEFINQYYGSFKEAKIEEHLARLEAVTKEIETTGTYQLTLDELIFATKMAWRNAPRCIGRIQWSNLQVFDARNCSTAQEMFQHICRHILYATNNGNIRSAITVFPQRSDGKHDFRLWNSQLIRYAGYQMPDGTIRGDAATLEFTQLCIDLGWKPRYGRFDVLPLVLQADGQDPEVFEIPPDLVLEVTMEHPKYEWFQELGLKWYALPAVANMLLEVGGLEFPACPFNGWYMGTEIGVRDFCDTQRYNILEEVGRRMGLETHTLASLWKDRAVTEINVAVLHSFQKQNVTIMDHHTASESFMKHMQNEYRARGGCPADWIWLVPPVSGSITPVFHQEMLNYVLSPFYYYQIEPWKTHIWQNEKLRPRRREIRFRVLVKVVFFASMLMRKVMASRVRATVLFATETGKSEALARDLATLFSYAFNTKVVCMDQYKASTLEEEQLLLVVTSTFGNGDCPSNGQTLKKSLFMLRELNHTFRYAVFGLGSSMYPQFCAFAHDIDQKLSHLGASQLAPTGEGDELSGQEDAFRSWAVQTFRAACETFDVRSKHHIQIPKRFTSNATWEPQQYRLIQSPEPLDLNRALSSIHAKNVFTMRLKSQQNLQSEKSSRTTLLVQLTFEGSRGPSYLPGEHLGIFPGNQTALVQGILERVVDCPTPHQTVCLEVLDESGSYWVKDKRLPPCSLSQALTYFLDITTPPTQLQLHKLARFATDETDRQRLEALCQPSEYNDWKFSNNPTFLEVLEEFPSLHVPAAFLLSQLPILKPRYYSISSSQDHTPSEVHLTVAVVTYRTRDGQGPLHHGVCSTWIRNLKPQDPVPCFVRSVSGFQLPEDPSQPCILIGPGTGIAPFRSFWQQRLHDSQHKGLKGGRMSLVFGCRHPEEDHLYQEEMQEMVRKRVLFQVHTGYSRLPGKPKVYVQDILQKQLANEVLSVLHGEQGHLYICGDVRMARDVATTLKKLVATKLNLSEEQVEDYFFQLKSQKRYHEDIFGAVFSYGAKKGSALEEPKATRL
How it was run: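 Single-point screen against murine macrophage iNOS: enzyme residual activity measured at 100 μM inhibitor. NO formation monitored by hemoglobin capture assay with a UV/vis spectrophotometer.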

[2] = molecular target: T2, Nitric oxide synthase, inducible (Mus musculus, UniProt P29477)
T2 sequence (P29477 whole entry): T1 sequence (whole entry)

[3] = molecular target: T2, Nitric oxide synthase, inducible; test: Inhibitory activity against inducible nitric oxide synthase (iNOS)
[4] = molecular target: T3, Nitric oxide synthase 1 (Rattus norvegicus, UniProt P29476); test: Inhibitory activity against neuronal nitric oxide synthase (nNOS)
T3 sequence (P29476 whole entry): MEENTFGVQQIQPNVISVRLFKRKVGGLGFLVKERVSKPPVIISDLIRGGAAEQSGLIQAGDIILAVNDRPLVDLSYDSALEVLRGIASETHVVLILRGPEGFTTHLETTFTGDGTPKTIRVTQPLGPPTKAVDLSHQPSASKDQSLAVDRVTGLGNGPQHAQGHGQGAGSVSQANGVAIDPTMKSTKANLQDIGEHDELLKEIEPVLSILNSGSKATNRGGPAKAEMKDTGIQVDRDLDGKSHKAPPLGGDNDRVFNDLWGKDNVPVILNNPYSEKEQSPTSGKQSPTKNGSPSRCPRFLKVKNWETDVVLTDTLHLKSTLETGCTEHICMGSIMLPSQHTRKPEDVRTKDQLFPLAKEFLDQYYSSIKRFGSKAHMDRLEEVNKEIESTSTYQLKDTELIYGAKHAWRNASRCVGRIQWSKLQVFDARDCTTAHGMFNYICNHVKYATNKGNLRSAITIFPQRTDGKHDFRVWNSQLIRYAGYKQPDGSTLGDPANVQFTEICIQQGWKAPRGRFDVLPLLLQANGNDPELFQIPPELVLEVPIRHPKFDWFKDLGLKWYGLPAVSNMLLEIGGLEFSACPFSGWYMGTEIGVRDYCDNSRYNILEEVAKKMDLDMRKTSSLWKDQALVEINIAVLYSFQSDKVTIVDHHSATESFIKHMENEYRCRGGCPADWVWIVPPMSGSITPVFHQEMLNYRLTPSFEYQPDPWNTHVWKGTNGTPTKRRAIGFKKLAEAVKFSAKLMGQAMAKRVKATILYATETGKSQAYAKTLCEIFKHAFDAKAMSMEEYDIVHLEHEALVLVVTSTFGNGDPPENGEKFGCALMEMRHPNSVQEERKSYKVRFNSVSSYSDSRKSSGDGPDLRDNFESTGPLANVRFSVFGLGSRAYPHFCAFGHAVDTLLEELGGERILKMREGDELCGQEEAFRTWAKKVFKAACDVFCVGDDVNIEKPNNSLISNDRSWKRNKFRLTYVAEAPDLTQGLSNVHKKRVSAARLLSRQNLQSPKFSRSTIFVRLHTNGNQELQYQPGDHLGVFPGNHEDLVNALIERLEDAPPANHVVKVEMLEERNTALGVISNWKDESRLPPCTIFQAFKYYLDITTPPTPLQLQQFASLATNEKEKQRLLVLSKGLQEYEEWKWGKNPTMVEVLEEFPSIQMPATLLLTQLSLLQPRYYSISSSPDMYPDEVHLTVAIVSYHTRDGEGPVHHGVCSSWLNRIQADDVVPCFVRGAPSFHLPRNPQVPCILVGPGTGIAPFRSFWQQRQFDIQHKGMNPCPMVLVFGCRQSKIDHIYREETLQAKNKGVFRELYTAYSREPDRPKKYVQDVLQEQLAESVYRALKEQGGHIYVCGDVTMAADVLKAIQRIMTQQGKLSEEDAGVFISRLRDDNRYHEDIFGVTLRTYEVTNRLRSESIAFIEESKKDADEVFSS

[5] = molecular target: T3, Nitric oxide synthase 1; test: Binding affinity towards neuronal nitric oxide synthase (nNOS)

| Compound | Activity [1] | pKi [2] | pIC50 [3] | pIC50 [4] | pKi [5] |
| --- | --- | --- | --- | --- | --- |
| NC(=O)[C@@H]1C[C@@H](NC(=O)[C@@H](N)CCC/N=C(\N)N[N+](=O)[O-])CN1 | 10% | 4.54 | 4.19 | 6.19 |  |
| N=C(NCCC[C@H](N)C(=O)NC1CNC(C(N)=O)C1)N[N+](=O)[O-] (single isomer, unassigned) | 78% | 3.70 | 3.36 | 5.02 | 5.96 |
